According to ChEMBL document CHEMBL2010755, “Synthesis of new sulfonamides as lipoxygenase inhibitors” (Bioorg Med Chem, 2012):

Legend:
[1] = Inhibition of lipoxygenase using linoleic acid as substrate after 10 mins preincubation
How it was run: (§1)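 Purified lipoxygenase (600 units per well) in 100 mM sodium phosphate buffer pH 8.0, with test compound. Pre-read at 234 nm, preincubated 10 min at 25 °C, then started with linoleic acid. Absorbance change at 234 nm read after 6 min. Percent inhibition tested at 0.5 mM. IC50 obtained from dilutions of compounds exceeding 50% inhibition. Triplicates, mean ± SEM.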

[2] = Inhibition of lipoxygenase using linoleic acid as substrate at 0.5 mM after 10 mins preincubation; how it was run: as §1

| IC50 [1] [µM] | inhibition [2] [%] | SMILES |
| --- | --- | --- |
| 91.7 | 99 | Cc1ccc(S(=O)(=O)N(C(=O)c2ccccc2)c2ccc(C(=O)O)cc2)cc1 |
| 22.4 | – | O=c1cc(-c2ccccc2)oc2cc(O)c(O)c(O)c12 [BAICALEIN] |
| > 600 | 26.9 | Cc1ccc(S(=O)(=O)N(C/C=C/c2ccccc2)c2ccc(C(=O)OC/C=C/c3ccccc3)cc2)cc1 |
| 219 | 96.2 | C=CCN(c1ccc(C(=O)O)cc1)S(=O)(=O)c1ccc(C)cc1 |
| 176 | 98.1 | Cc1ccc(S(=O)(=O)N(C(=O)c2ccc(Cl)cc2)c2ccc(C(=O)O)cc2)cc1 |
| 189 | 88.5 | COC(=O)c1ccc(N(C)S(=O)(=O)c2ccc(C)cc2)cc1 |
| > 500 | 40 | CCCN(c1ccc(C(=O)O)cc1)S(=O)(=O)c1ccc(C)cc1 |
| 68.6 | 98.6 | CCCCCN(c1ccc(C(=O)O)cc1)S(=O)(=O)c1ccc(C)cc1 |
| 232 | 97 | Cc1ccc(S(=O)(=O)Nc2ccc(C(=O)OCC#N)cc2)cc1 |
| 139 | 99.4 | Cc1ccc(S(=O)(=O)Nc2ccc(C(=O)O)cc2)cc1 |
| 59.1 | 85.1 | Cc1ccc(S(=O)(=O)N(Cc2ccccc2)c2ccc(C(=O)O)cc2)cc1 |
| 61.4 | 99.4 | CCCCN(c1ccc(C(=O)O)cc1)S(=O)(=O)c1ccc(C)cc1 |
| 231 | 97.6 | CCOC(=O)c1ccc(N(CC)S(=O)(=O)c2ccc(C)cc2)cc1 |
| > 600 | 21.9 | Cc1ccc(S(=O)(=O)N(CCCl)c2ccc(C(=O)O)cc2)cc1 |
| 15.8 | 98.7 | CC(C)=CCN(c1ccc(C(=O)O)cc1)S(=O)(=O)c1ccc(C)cc1 |

| SMILES | IC50 [1] [µM] | inhibition [2] [%] |
| --- | --- | --- |
| O=c1c(O)c(-c2ccc(O)c(O)c2)oc2cc(O)cc(O)c12 [QUERCETIN] | 37.1 | – |
